Source: ChEMBL document CHEMBL3421557, “Sesamol reduces the atherogenicity of electronegative L5 LDL in vivo and in vitro” (J Nat Prod, 2015)
Activity calls are given as the source filed them. The calls are words filed in the database; no cut-off is given here.

What was measured:
Homo sapiens [1] = species: Homo sapiens; experiment: Induction of Akt phosphorylation in HAEC at 3 uM measured at 30 mins by Western blot analysis in presence of wortmannin and Akt inhibitor
Summary of the method: (§1)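 HAECs pretreated 30 min with vehicle (0.1% DMSO), 20 nM wortmannin or 2 nM Akt inhibitor, then ± 3 µM agent for 30 min. p-Akt and p-eNOS were immunoblotted and normalized to β-actin relative to vehicle control. Densitometry, n = 4 independent experiments, mean ± SD, t-test.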

[2] = target: Oxidized low-density lipoprotein receptor 1 (Homo sapiens) (UniProt P78380); experiment: Inhibition of LOX1-induced DiI-L5 endocytosis in HAEC at 3 uM preincubated for 30 mins followed by DiI-L5 treatment measured after 8 hrs by fluorescence microscopic analysis
Summary of the method: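 L5 labeled with DiI (1 mg/mL L5 with 80 µM DiI, 37 °C overnight), re-isolated by ultracentrifugation and dialyzed. HAECs were pretreated ± 3 µM agent for 30 min, then given DiI-L5 (50 µg/mL) for 8 h. Internalization was imaged by fluorescence microscopy with Hoechst nuclear counterstain.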

Syrian golden hamster [3] = experiment: Antiatherogenic activity in high-fat diet fed po dosed Syrian hamster assessed as decrease in plasma L5 level administered for 16 weeks by fast protein liquid chromatographic analysis; assay type: functional, organism-based; conditions: Mesocricetus auratus
Syrian golden hamster [4] = experiment: Antiatherogenic activity in high-fat diet fed Syrian hamster assessed as reduction of atherosclerotic lesions size in aortic arch at 100 mg/kg, po administered for 16 weeks by oil red o staining-based assay relative to high-fat diet fed control; assay type: functional, Mesocricetus auratus; design: scale not given: the % may be the effect or the level left
Summary of the method: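 High-fat-diet hamsters gavaged 50 or 100 mg/kg in 0.5% CMC for 16 weeks (n = 8/group). Aorta from root to mid-descending thoracic segment was fixed in 4% PFA and stained with 0.6% Oil Red O in 60% isopropanol for 30 min. Plaque area was taken as a ratio of total luminal area from stereoscope en face images. Mean ± SD, t-test.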

Syrian golden hamster [5] = experiment: Antiatherogenic activity in high-fat diet fed Syrian hamster assessed as decrease in plasma L5 level at 100 mg/kg, po administered for 16 weeks by fast protein liquid chromatographic analysis (reference value: 13.7%); assay type: functional, Mesocricetus auratus; design: scale not given: the % may be the effect or the level left
Syrian golden hamster [6] = experiment: Toxicity in high-fat diet fed Syrian hamster assessed as mortality at 50 to 100 mg/kg, po administered for 16 weeks measured over 22 weeks; assay type: organism-based, Mesocricetus auratus; design: dose 50-100 mg/kg, route oral; conditions: in vivo, 3696 h
[7] = target: T1, Nitric oxide synthase 3 (Homo sapiens) (UniProt P29474); experiment: Induction of eNOS phosphorylation in HAEC at 3 uM after 60 to 240 mins by Western blot analysis
T1 sequence (whole entry): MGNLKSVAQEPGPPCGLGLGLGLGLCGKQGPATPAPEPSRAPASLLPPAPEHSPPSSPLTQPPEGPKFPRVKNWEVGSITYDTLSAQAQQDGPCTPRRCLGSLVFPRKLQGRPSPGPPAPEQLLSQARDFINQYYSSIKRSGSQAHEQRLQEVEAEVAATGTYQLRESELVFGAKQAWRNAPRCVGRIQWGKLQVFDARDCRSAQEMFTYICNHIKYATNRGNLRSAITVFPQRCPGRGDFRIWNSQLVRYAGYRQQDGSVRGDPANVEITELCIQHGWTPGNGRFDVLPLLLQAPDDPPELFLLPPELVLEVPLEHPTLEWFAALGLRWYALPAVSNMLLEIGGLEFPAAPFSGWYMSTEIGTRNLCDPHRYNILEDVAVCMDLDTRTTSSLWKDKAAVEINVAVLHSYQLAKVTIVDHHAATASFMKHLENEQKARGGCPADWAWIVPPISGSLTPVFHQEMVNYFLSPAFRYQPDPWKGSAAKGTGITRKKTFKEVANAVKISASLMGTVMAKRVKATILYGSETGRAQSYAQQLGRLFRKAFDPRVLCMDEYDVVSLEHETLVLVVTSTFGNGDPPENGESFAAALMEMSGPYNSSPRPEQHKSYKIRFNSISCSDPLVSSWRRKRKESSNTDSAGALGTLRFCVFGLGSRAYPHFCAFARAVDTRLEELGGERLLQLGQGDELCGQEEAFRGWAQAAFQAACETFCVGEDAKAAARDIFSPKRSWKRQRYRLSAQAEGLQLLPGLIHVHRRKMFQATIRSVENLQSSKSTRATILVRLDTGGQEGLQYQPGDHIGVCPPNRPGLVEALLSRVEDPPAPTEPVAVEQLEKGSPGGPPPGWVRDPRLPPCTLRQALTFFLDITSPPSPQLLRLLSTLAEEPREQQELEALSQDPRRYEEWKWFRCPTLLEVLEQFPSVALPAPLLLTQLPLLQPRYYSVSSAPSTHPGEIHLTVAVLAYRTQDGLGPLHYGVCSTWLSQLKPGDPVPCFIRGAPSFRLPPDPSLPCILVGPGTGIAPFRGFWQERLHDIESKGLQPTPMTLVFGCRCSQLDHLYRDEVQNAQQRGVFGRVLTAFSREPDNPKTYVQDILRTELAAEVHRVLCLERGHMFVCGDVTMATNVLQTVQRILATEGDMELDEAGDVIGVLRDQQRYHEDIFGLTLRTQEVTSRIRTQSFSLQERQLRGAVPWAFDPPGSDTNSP
Summary of the method: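 HAECs treated with 3 µM agent or vehicle (0.1% DMSO) for 10, 30, 60, 120 and 240 min. Lysates were immunoblotted for p-eNOS and p-Akt, normalized to total eNOS or Akt relative to vehicle control. Densitometry, 4 independent experiments, mean ± SD, Student's t-test.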

Syrian golden hamster [8] = experiment: Toxicity in high-fat diet fed Syrian hamster assessed as change in body weight at 50 to 100 mg/kg, po administered for 16 weeks measured over 22 weeks; assay type: organism-based, Mesocricetus auratus; design: dose 50-100 mg/kg, route oral; conditions: in vivo, 3696 h
Homo sapiens [9] = species: Homo sapiens; experiment: Inhibition of L5-induced caspase-3 activation in HAEC preincubated for 30 mins followed by L5 induction measured after 24 hrs by immunoblot analysis; assay type: functional
Summary of the method: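 HAECs pretreated 30 min with vehicle (0.1% DMSO) or agent (0.3–3 µM), then ± L5 (50 µg/mL) 24 h. Cleaved caspase-3 immunoblot normalized to β-actin relative to vehicle control. Densitometry, n = 4, mean ± SD, Student's t-test.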

Syrian golden hamster [10] = experiment: Antiatherogenic activity in high-fat diet fed Syrian hamster assessed as decrease in plasma trigylceride level at 50 to 100 mg/kg, po administered for 16 weeks by automated analyzer relative to high-fat diet fed control; assay type: functional, organism-based; conditions: Mesocricetus auratus
Summary of the method: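 High-fat-diet hamsters gavaged 50 or 100 mg/kg in 0.5% CMC for 16 weeks (n = 8/group); chow and HFD controls received vehicle. Serum from fasted blood (3000g, 10 min) was assayed for TC, TG, VLDL-C, LDL-C and HDL-C with enzymatic kits on an automated analyzer. Mean ± SD, Student's t-test versus HFD group.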

Syrian golden hamster [11] = experiment: Antiatherogenic activity in high-fat diet fed Syrian hamster assessed as downregulation of active caspase-3 expression in aorta at 50 to 100 mg/kg, po administered for 16 weeks by immunohistochemical analysis; assay type: functional, organism-based; conditions: Mesocricetus auratus
Homo sapiens [12] = species: Homo sapiens; experiment: Activation of PI3K/Akt/eNOS signaling in HAEC assessed as inhibition of L5-induced caspase-3 activation preincubated for 30 mins followed by L5 induction measured after 24 hrs by Western blot analysis in presence of PI3K inhibitor wortmannin, Akt inhibitor, eNOS inhibitor L-NAME
Summary of the method: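 Primary HAECs (passage 3–4, 2% FBS complete medium) pretreated 30 min with vehicle (0.1% DMSO) or L-NAME (0.1 mM), then 3 µM test agent 30 min, then ± L5 (50 µg/mL) 24 h. Active caspase-3 measured by immunoblot on 50 µg lysate, normalized to β-actin relative to vehicle control. Densitometry, n = 4, mean ± SD, Student's t-test.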

[13] = target: T1, Nitric oxide synthase 3 (Homo sapiens); experiment: Induction of eNOS phosphorylation in HAEC at 3 uM measured at 30 mins by Western blot analysis in presence of wortmannin and Akt inhibitor; summary of the method: as §1
Syrian golden hamster [14] = experiment: Antiatherogenic activity in high-fat diet fed po dosed Syrian hamster assessed as decrease in total LDL electronegativity administered for 16 weeks by agarose gel electrophoresis; assay type: functional, organism-based; conditions: Mesocricetus auratus
Summary of the method: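 Total LDL from hamsters fed 16 weeks as chow, HFD, or HFD plus 50 or 100 mg/kg by gavage in 0.5% CMC. LDL isolated by KBr ultracentrifugation with EDTA and nitrogen protection. Samples of 2.5 µg run on 0.7% agarose (90 mM Tris/90 mM boric acid, pH 8.2) at 100 V for 1.4 h to assess electronegativity.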

## Oc1ccc2c(c1)OCO2
Homo sapiens [1]
  Activity: inactive
[2]
  inhibition: Active
Syrian golden hamster [3]
  Activity: Dose-dependent effect
Syrian golden hamster [4]
  Activity: 47.3%
Syrian golden hamster [5]
  Activity: 5.7%
Syrian golden hamster [6]
  Activity: Non-toxic
[7]
  Activity: inactive
Syrian golden hamster [8]
  Activity: Non-toxic
Homo sapiens [9]
  inhibition: Dose-dependent effect
Syrian golden hamster [10]
  Activity: Active
Syrian golden hamster [11]
  Activity: Active
Homo sapiens [12]
  inhibition: inactive
[13]
  Activity: inactive
Syrian golden hamster [14]
  Activity: Dose-dependent effect
